According to PMC7408314 (Inorganic chemistry, 2020):

Legend:
[1] = In vitro mouse serum challenge; type: in vitro ADME; details: 37 °C, at least six half-lives of scandium-44 (24 h)
Method in brief: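 Scandium-44-labelled complex (free chelator or its PSMA-617 conjugate, labelled at ambient temperature in 0.5 M NH₄OAc) mixed with an equal volume of mouse serum and held at 37 °C. Aliquots taken at 0.5, 4, 8 and 24 h, run on iTLC-SA in 0.4 M sodium citrate pH 4.5 beside free ⁴⁴Sc-in-serum control. Intact fraction calculated from baseline versus solvent-front peak areas.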

[2] = test system: PC3-PIP (PSMA+) and PC3-Flu (PSMA−) tumor-bearing nude mice; details: 7.4 vs 74 GBq/μmol
in vivo = details: male, nude, mouse, tumor (PSMA+, PC3-PIP), intravenous, total radioactivity, tumor retention
[3] = protonated tertiary amine in the pyridyl backbone; cited from earlier work
[4] = cited from earlier work
[5] = cited from earlier work; remark: listed apart in the source
[6] = cited from earlier work; remark: listed apart in the source
[7] = [L] = 10 μM, [M] = 1 μM, pH = 7.4; cited from earlier work
[8] = target: PSMA on PC3-PIP (PSMA+) cells (Homo sapiens, UniProt Q04609); assay: Receptor saturation binding assay on prostate cancer cells; details: 2 h incubation
Sequence of PSMA on PC3-PIP (PSMA+) cells (Q04609 whole entry): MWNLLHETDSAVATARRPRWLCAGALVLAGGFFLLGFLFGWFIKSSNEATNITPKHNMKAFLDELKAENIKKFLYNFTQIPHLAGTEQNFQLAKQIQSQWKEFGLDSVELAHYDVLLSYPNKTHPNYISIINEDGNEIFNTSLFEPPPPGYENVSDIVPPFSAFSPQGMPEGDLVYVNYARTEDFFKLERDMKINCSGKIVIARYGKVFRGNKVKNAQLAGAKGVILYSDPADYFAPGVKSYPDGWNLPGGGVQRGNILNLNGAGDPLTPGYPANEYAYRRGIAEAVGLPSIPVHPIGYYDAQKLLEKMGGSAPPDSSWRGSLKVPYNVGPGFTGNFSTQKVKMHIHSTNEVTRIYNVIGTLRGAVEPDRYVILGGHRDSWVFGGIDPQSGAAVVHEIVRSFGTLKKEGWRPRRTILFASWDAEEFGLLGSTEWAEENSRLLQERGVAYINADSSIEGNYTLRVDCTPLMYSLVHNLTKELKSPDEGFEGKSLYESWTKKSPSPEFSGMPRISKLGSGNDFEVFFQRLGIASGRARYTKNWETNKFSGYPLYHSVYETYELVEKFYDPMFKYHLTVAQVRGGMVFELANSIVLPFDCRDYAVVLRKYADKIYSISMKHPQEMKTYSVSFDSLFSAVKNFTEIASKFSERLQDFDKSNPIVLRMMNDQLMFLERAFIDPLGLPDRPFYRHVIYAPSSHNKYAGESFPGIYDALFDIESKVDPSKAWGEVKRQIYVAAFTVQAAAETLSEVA

O=C(O)CC[C@H](NC(=O)N[C@@H](CCCCNC(=O)[C@H](Cc1ccc2ccccc2c1)NC(=O)[C@H]1CC[C@H](CNC(=O)CCCCCCOc2cc(CN(CC(=O)O)Cc3cccc(C(=O)O)n3)nc(CN(CC(=O)O)Cc3cccc(C(=O)O)n3)c2)CC1)C(=O)O)C(=O)O [[^44Sc][Sc(pypa-C7-PSMA617)], metal not drawn]
transchelation in mouse serum [1]: < 1% | effect of lower apparent molar activity on kidney accumulation [2]: brought down the kidney accumulation by more than half | tissue uptake (in vivo; after about four half-lives of scandium-44, 7.4 GBq/μmol): 14.9 ± 1.7 %ID/g | tissue uptake (in vivo; after about four half-lives of scandium-44, 74 GBq/μmol): 20 ± 0.6 %ID/g

O=C(O)CN(Cc1cccc(CN(CC(=O)O)Cc2cccc(C(=O)O)n2)n1)Cc1cccc(C(=O)O)n1 [H4pypa]
highest pKa [3]: 7.78 | complex stability pM with In^3+ [4]: 30.5 | complex stability pM with Lu^3+ [5]: 22.6 | complex stability pM with La^3+ [6]: 19.9

CC1(N(CC(=O)O)CC(=O)O)CN(CC(=O)O)CCN(CC(=O)O)C1 [AAZTA, 6-[bis(hydroxycarbonyl-methyl)amino]-1,4-bis-(hydroxycarbonylmethyl)-6-methylperhydro-1,4-diaze-pine]
pSc (pM), −log [M]free [7]: 24.7

O=C(O)CC[C@H](NC(=O)N[C@@H](CCCCNC(=O)[C@H](Cc1ccc2ccccc2c1)NC(=O)[C@H]1CC[C@H](CNC(=O)CCCCCCOc2cc(CN(CC(=O)O)Cc3cccc(C(=O)O)n3)nc(CN(CC(=O)O)Cc3cccc(C(=O)O)n3)c2)CC1)C(=O)O)C(=O)O [H4pypa-C7-PSMA617]
Bmax [8]: 7.84 ± 0.37 fmol/mg

O=C(O)CN1CCN(CC(=O)O)CCN(CC(=O)O)CCN(CC(=O)O)CC1 [DOTA, 1,4,7,10-tetraazacyclododecane-1,4,7,10-tetraacetic acid]
pSc (pM), −log [M]free [7]: 23.9
